Active and inactive are the calls of the source. No cut-off for these calls is given here.
What was measured:
[1] = Apparent permeability across absorptive direction in Sprague-Dawley rat ileum at 50 uM measured after 20 mins LC-MS/MS analysis; assay type: ADME, tissue-based
[2] = test system: Mus musculus; test: Ex vivo inhibition of MAOA in Swiss mouse brain homogenates assessed as residual activity at 30 mg/kg, po administered via gavage measured after 90 mins using 5-HT as substrate by amplex red reagent-based horseradish peroxidase-coupled fluorescence assay relative to control; assay type: functional
[3] = Photoisomerization of the compound in D2O incubated for 7 days under sunlight by NMR analysis
[4] = test system: Mus musculus; test: Ex vivo inhibition of MAOA in Swiss mouse brain homogenates assessed as residual activity at 0.3 mg/kg, ip administered once daily for 10 days measured 30 mins post-last dose using 5-HT as substrate by amplex red reagent-based horseradish peroxidase-coupled fluorescence assay relative to control; assay type: functional
[5] = test system: Mus musculus; test: Antianxiety activity in Swiss mouse assessed as increase in open arm entries at 3 mg/kg, ip measured after 30 mins and monitored for 5 mins by elevated plus maze test relative to control; assay type: functional
[6] = test system: Mus musculus; test: Ex vivo inhibition of MAOA in Swiss mouse brain homogenates assessed as residual activity at 0.3 mg/kg, ip measured after 30 mins using 5-HT as substrate by amplex red reagent-based horseradish peroxidase-coupled fluorescence assay relative to control; assay type: functional
[7] = biological target: T1, Amine oxidase [flavin-containing] A (Mus musculus, UniProt Q64133); test: Inhibition of MAOA in Swiss mouse brain homogenates assessed as residual activity at 50 uM using 5-HT as substrate preincubated for 10 mins followed by substrate addition by amplex red reagent-based horseradish peroxidase-coupled fluorescence assay relative to control; assay type: tissue-based; details: read-out: Activity
T1 sequence (Q64133 whole entry): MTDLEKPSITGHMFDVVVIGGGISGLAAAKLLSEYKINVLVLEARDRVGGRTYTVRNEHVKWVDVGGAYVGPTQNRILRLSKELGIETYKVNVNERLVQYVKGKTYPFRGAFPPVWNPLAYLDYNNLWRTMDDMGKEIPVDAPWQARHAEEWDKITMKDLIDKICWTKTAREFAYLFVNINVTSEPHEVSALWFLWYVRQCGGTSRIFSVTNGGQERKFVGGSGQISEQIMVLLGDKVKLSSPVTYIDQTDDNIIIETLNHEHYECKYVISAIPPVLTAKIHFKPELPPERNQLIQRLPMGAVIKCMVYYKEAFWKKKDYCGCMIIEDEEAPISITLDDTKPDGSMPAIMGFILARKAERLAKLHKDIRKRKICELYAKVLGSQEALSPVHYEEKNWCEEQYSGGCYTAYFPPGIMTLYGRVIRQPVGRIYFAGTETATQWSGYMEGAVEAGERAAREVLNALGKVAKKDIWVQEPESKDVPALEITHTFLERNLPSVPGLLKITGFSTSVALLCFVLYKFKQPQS

[8] = Toxicity in Swiss mouse assessed as change in body weight at 0.3 mg/kg, ip administered once daily for 10 days measured during compound dosing; assay type: organism-based; details: in vivo, 240 h
[9] = test system: Mus musculus; test: Effect on spontaneous locomotor activity in Swiss mouse assessed as change in number of light beam crossings at 3 mg/kg, ip measured after 30 mins and monitored for 5 mins; assay type: ADME, organism-based; details: in vivo
[10] = test system: Mus musculus; test: Antidepressant-like activity in Swiss mouse assessed as reduction in immobility time at 0.3 mg/kg, ip administered once daily for 10 days measured for last 4 mins of 6 mins test at 30 mins post-last dose test by tail suspension test; assay type: functional, organism-based
In short: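 Male Swiss mice injected ip daily with 0.3 mg/kg in 0.9% saline for 10 days (n = 10; saline controls n = 8). Tail suspension test on day 10, 30 min after the injection. Immobility time reported as mean ± SEM and compared by unpaired t-test.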

[11] = test system: Mus musculus; test: Ex vivo inhibition of MAOA/MAOB in Swiss mouse brain homogenates assessed as residual activity at 60 mg/kg, ip measured after 30 mins using p-tyramine as substrate by amplex red reagent-based horseradish peroxidase-coupled fluorescence assay relative to control; assay type: functional
In short: (§1)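 Male Swiss mice (n = 3 per group) received 60 mg/kg ip in 0.9% saline, or saline alone, 30 min before brain homogenate preparation. […] Residual activity reported as mean ± SD, n = 1 in triplicate.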

[12] = Toxicity in Swiss mouse assessed as change in behavior at 0.3 mg/kg, ip administered once daily for 10 days measured during compound dosing; assay type: organism-based; details: in vivo, 240 h
[13] = Thermodynamic solubility of the compound in pH 7.4 phosphate buffered saline assessed per […] at 7 to 9 mg incubated for 24 hrs under shaking condition by HPLC analysis; assay type: physicochemical; details: in vitro, pH 7.4, 24 h
[14] = test system: Mus musculus; test: Antianxiety activity in Swiss mouse assessed as increase in time spent in open arm entries at 3 mg/kg, ip measured after 30 mins and monitored for 5 mins by elevated plus maze test relative to control; assay type: functional
[15] = Chemical stability of the compound in D2O measured incubated for >1 year at room temperature under dark condition by NMR analysis; assay type: physicochemical
[16] = test system: Mus musculus; test: Ex vivo inhibition of MAOA in Swiss mouse brain homogenates assessed as residual activity at 60 mg/kg, ip measured after 30 mins using 5-HT as substrate by amplex red reagent-based horseradish peroxidase-coupled fluorescence assay relative to control; assay type: functional; in short: as §1
[17] = test system: Mus musculus; test: Ex vivo inhibition of MAOA in ip dosed Swiss mouse brain homogenates measured after 30 mins using 5-HT as substrate by amplex red reagent-based horseradish peroxidase-coupled fluorescence assay; assay type: functional
[18] = test system: Mus musculus; test: Antianxiety activity in Swiss mouse at 0.3 mg/kg, ip […] and monitored for 5 mins by elevated plus maze test; assay type: functional, organism-based
[19] = test system: SH-SY5Y; test: Cytotoxicity against human SH-SY5Y cells assessed as reduction in cell viability at 5 to 10 uM measured after 24 hrs by MTS assay; assay type: cell-based
In short: (§2)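 SH-SY5Y human neuroblastoma cells grown in Advanced DMEM with 10% FBS at 37 °C, 5% CO2, and switched to serum-depleted medium before treatment. Compounds (20 mM DMSO stocks) were applied at 5, 10 or 50 μM for 24 h. Viability read by MTS assay.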

[20] = Cytotoxicity against human SH-SY5Y cells assessed as cell viability at 50 uM measured after 24 hrs by MTS assay relative to control; assay type: cell-based; details: read-out: Activity; in short: as §2
[21] = Apparent permeability across eliminatory direction in Sprague-Dawley rat ileum at 50 uM measured after 20 mins LC-MS/MS analysis; assay type: ADME, tissue-based
[22] = test system: Mus musculus; test: Antidepressant-like activity in Swiss mouse assessed as reduction in immobility time at 1 to 30 mg/kg, ip administered as single dose for 30 mins prior to testing measured for last 4 mins of 6 mins test by tail suspension test; assay type: functional, organism-based
[23] = test system: Mus musculus; test: Effect on spontaneous locomotor activity in Swiss mouse assessed as change in number of light beam crossings at 0.3 mg/kg, ip administered […] and monitored for 5 mins; assay type: ADME, organism-based; details: in vivo
[24] = Apparent permeability in Sprague-Dawley rat ileum at 50 uM measured after 20 mins LC-MS/MS analysis; assay type: ADME, tissue-based
[25] = test system: SH-SY5Y; test: Neuroprotective activity against 6-OHDA-induced toxicity in human SH-SY5Y cells assessed as LDH release at 5 uM pretreated for 30 mins followed by 6-OHDA challenge and measured after 24 hrs by cytotox-onetm homogeneous membrane integrity assay (reference value: 135%); assay type: functional
[26] = test system: SH-SY5Y; test: Neuroprotective activity against 6-OHDA-induced toxicity in human SH-SY5Y cells assessed as reduction in propidium iodide positive cells at 5 uM pretreated for 30 mins followed by 6-OHDA challenge and measured after 24 hrs by propidium iodide staining-based flow cytometric analysis relative to 6-OHDA; assay type: functional
In short: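 SH-SY5Y cells were grown in Advanced DMEM with 10% FBS at 37 °C, 5% CO2 to 80% confluence, then switched to serum-depleted medium. Compound (5 μM, from a 20 mM DMSO stock) was added 30 min before 6-OHDA (100 μM). After 24 h, PI staining was read by flow cytometry. Runs were n ≥ 2, each in duplicate, with one-way ANOVA and Bonferroni.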

[27] = test system: Mus musculus; test: Ex vivo inhibition of MAOB in Swiss mouse brain homogenates assessed as residual activity at 30 mg/kg, po administered via gavage measured after 90 mins using benzylamine as substrate by amplex red reagent-based horseradish peroxidase-coupled fluorescence assay relative to control; assay type: functional
[28] = test system: Mus musculus; test: Ex vivo inhibition of MAOB in Swiss mouse brain homogenates assessed as residual activity at 0.3 mg/kg, ip measured after 30 mins using benzylamine as substrate by amplex red reagent-based horseradish peroxidase-coupled fluorescence assay relative to control; assay type: functional
[29] = biological target: T2, Amine oxidase [flavin-containing] B (Mus musculus, UniProt Q8BW75); test: Inhibition of MAOB in Swiss mouse brain homogenates assessed as residual activity at 50 uM using benzylamine as substrate preincubated for 10 mins followed by substrate addition by amplex red reagent-based horseradish peroxidase-coupled fluorescence assay relative to control; assay type: tissue-based; details: read-out: Activity
T2 sequence (Q8BW75 whole entry): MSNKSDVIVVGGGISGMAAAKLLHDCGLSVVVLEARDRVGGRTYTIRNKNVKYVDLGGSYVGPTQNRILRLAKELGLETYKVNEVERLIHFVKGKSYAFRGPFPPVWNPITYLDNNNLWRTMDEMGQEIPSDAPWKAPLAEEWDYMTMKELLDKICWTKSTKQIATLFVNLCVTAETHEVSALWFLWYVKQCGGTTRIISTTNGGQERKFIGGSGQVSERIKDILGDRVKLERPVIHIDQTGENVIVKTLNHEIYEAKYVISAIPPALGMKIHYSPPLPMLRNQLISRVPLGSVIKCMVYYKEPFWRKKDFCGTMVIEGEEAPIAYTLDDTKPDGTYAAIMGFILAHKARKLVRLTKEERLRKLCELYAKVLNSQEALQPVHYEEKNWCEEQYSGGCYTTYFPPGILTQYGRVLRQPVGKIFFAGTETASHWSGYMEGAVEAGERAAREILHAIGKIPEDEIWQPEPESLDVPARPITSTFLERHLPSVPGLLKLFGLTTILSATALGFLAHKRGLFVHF

[30] = test system: Mus musculus; test: Effect on behavioral changes in Swiss mouse at 0.3 mg/kg, ip administered […] and monitored for 5 mins by hole-board test; assay type: ADME, organism-based; details: in vivo
[31] = test system: Mus musculus; test: Ex vivo inhibition of MAOB in Swiss mouse brain homogenates assessed as residual activity at 60 mg/kg, ip measured after 30 mins using benzylamine as substrate by amplex red reagent-based horseradish peroxidase-coupled fluorescence assay relative to control; assay type: functional; in short: as §1
[32] = test system: Mus musculus; test: Ex vivo inhibition of MAOB in Swiss mouse brain homogenates assessed as residual activity at 0.3 mg/kg, ip administered once daily for 10 days measured 30 mins post-last dose using benzylamine as substrate by amplex red reagent-based horseradish peroxidase-coupled fluorescence assay relative to control; assay type: functional
[33] = test system: Mus musculus; test: Effect on behavioral changes in Swiss mouse at >10 mg/kg, ip measured after 30 mins and monitored for 5 mins by hole-board test; assay type: ADME, organism-based; details: in vivo
In short: (§3)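 Male Swiss mice given single ip doses of ≥10 mg/kg in 0.9% saline, tested 30 min later in the hole-board test combined with spontaneous locomotor activity recording.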

[34] = test system: Mus musculus; test: Effect on spontaneous locomotor activity in Swiss mouse assessed as change in number of light beam crossings at >10 mg/kg, ip measured after 30 mins and monitored for 5 mins; assay type: ADME, organism-based; details: in vivo; in short: as §3
[35] = test system: Mus musculus; test: Ex vivo inhibition of MAOB in ip dosed Swiss mouse brain homogenates measured after 30 mins using benzylamine as substrate by amplex red reagent-based horseradish peroxidase-coupled fluorescence assay; assay type: functional; details: 0.5 h

Compound: C#CCN1CCC(/C=C\c2cccc(F)c2)CC1.Cl
- Papp A→B at 20 min, 50 µM [1]: 10.8 ×10⁻⁶ cm/s
- Activity [2]: 45.3%
- Drug metabolism [3]: Metabolite not detected
- Activity [4]: 9.5%
- fold change (FC) [5]: 2
- Activity [6]: 67.8%
- activity at 50 µM [7]: -1.3%
- Activity [8]: Non-Toxic
- Activity [9]: Non-Toxic
- Activity [10]: Active
- Activity [11]: 14.2%
- Activity [12]: Non-Toxic
- Therm solubility [13]: ≥ 34.4 mg/mL
- fold change (FC) [14]: 2.1
- Stability [15]: Stable
- Activity [16]: 1.6%
- inhibition [17]: Dose-dependent effect
- ED50 ([17]; 0.5 h): 0.43 mg/kg
- Activity [18]: inactive
- Activity [19]: Non-Toxic
- viability at 24 h, 50 µM [20]: > 80%
- Papp at 20 min, 50 µM [21]: 35.4 ×10⁻⁶ cm/s
- Activity [22]: inactive
- Activity [23]: Non-Toxic

Compound: C#CCN1CCC(/C=C/c2ccc(C(F)(F)F)cc2)CC1.Cl
- Papp [24]: Impermeable
- Activity [25]: 87%
- fold change (FC) [26]: 0.65
- Activity [19]: Non-Toxic
- viability at 24 h, 50 µM [20]: > 80%

Compound: C#CCN1CCC(CCc2ccc(C(F)(F)F)cc2)CC1.Cl
- Activity [27]: 30.5%
- Activity [28]: 83.4%
- activity at 50 µM [29]: -7.7%
- Activity [8]: Non-Toxic
- Activity [11]: 77.2%
- Activity [12]: Non-Toxic
- Activity [30]: Toxic
- Activity [31]: 24.3%
- Activity [32]: 28.3%
- Stability [15]: Stable
- Activity [33]: Toxic
- Activity [34]: Toxic
- Activity [19]: Non-Toxic
- viability at 24 h, 50 µM [20]: > 80%
- ED50 [35]: 1.38 mg/kg
- Activity [23]: Toxic

— ChEMBL document CHEMBL4321878, “Stereoselective Activity of 1-Propargyl-4-styrylpiperidine-like Analogues That Can Discriminate between Monoamine Oxidase Isoforms A and B” (J Med Chem, 2020)
